Results taken from ChEMBL document CHEMBL4196017, “Design, synthesis and identification of silicon-containing HCV NS5A inhibitors with pan-genotype activity” (Eur J Med Chem, 2018).

Tests used:
[1] = target: T1, Nonstructural protein 5A (Hepatitis C virus) (UniProt Q5L478); assay: Potency index, ratio of ombitasvir IC50 to compound IC50 for inhibition of NS5A in HCV genotype 3a infected in human HuH7 replicon cells expressing HCV genotype 1b chimeric replicon; format: cell-based; details: Hepatitis C virus subtype 3a
T1 sequence (whole entry): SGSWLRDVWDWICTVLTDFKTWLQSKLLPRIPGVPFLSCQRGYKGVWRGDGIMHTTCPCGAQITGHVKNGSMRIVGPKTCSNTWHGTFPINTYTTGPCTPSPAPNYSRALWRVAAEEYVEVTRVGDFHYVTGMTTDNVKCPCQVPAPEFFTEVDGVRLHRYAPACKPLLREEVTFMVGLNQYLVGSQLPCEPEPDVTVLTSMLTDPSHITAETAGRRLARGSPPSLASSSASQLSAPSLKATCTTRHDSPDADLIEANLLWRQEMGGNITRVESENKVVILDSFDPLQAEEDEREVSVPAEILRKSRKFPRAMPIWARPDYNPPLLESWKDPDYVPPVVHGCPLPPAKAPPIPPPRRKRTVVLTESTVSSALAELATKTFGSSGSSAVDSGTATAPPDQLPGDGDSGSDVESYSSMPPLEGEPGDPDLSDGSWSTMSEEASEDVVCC

[2] = target: T1, Nonstructural protein 5A (Hepatitis C virus); assay: Potency index, ratio of ombitasvir IC50 to compound IC50 for inhibition of NS5A in HCV genotype 6a infected in human HuH7 replicon cells expressing HCV genotype 1b chimeric replicon; format: cell-based; details: Hepatitis C virus subtype 6a
[3] = tested on: Mus musculus; assay: Toxicity in ICR mouse assessed as RBC count at 150 mg/kg, po administered via gavage once daily for 14 days (reference value: 9.04 +/- 0.8 10^12/L); format: organism-based; details: in vivo, 336 h
Procedure, shortened: (§1)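 ICR mice, 5 males + 5 females per group, dosed by gavage once daily at 150 mg/kg (20 ml/kg) or vehicle for 14 days; killed after the 14th dose; blood from abdominal aorta under ether anaesthesia for hematology and clinical chemistry; mean ± SD, n = 10.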

[4] = tested on: Mus musculus; assay: Toxicity in ICR mouse assessed as eosinophil level in serum at 150 mg/kg, po administered via gavage once daily for 14 days (reference value: 1.66 +/- 0.54%); format: organism-based; details: in vivo, 336 h
Procedure, shortened: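 Haematology on abdominal aortic blood taken at necropsy under ether anaesthesia after 14 daily gavage doses (20 ml/kg) in ICR mice, 5 per sex per group, vehicle control. Parameters: WBC, RBC, haemoglobin, platelets, reticulocyte ratio and differential leukocyte counts; mean ± SD, n = 10.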

[5] = tested on: Mus musculus; assay: Toxicity in ICR mouse assessed as basophil level in serum at 150 mg/kg, po administered via gavage once daily for 14 days (reference value: 0.02 +/- 0.04%); format: organism-based; details: in vivo, 336 h; procedure, shortened: as §1
[6] = tested on: Mus musculus; assay: Toxicity in ICR mouse assessed as blood urea nitrogen level in serum at 150 mg/kg, po administered via gavage once daily for 14 days (reference value: 10.44 +/- 1.77 mmol/L); format: organism-based; details: in vivo, 336 h; procedure, shortened: as §1
[7] = tested on: Mus musculus; assay: Toxicity in ICR mouse assessed as direct bilirubin level in serum at 150 mg/kg, po administered via gavage once daily for 14 days (reference value: 7.6 +/- 0.59 umol/L); format: organism-based; details: in vivo, 336 h
[8] = tested on: Mus musculus; assay: Toxicity in ICR mouse assessed as triglyceride level at 150 mg/kg, po administered via gavage once daily for 14 days (reference value: 1.67 +/- 0.32 mmol/L); format: organism-based; details: in vivo, 336 h
[9] = tested on: Mus musculus; assay: Toxicity in ICR mouse assessed as thymus weight at 150 mg/kg, po administered via gavage once daily for 14 days (reference value: 0.289 +/- 0.081 g); format: organism-based; details: in vivo, 336 h

Question: CC[Si](CC)(CC)c1ccc(N2[C@H](c3ccc(NC(=O)[C@@H]4CCCN4C(=O)[C@@H](NC(=O)OC)C(C)C)cc3)CC[C@H]2c2ccc(NC(=O)[C@@H]3CCCN3C(=O)[C@@H](NC(=O)OC)C(C)C)cc2)cc1 was tested. Which Ratio IC50 [1] did it give?
Answer: 8.6

Question: What about the Ratio IC50 [2] of the same compound?
Answer: 7.6

Question: And the Activity [3]?
Answer: 9 ×10¹² /L

Question: What about the Activity [4] of the same compound?
Answer: 1.88%

Question: What about the Activity [5] of the same compound?
Answer: 0.02%

Question: What about the Activity [6] of the same compound?
Answer: 10.16 mmol/L

Question: And the Activity [7]?
Answer: 8.57 µmol/L

Question: And the Activity [8]?
Answer: 1.53 mmol/L

Question: What about the Activity [9] of the same compound?
Answer: 0.24 g
